Assays:
Plasmodium falciparum = assay: Antiprotozoal activity against chloroquine and pyrimethamine-resistant Plasmodium falciparum K1; assay type: functional, organism-based
Summary of the method: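 Read-out was IC50 against the K1 strain of P. falciparum, which is resistant to chloroquine and pyrimethamine. The table footnote gives values from two independent experiments.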

[1] = system: Trypanosoma brucei rhodesiense; assay: Antiprotozoal activity against Trypanosoma brucei rhodesiense STIB900; assay type: functional, organism-based
L6 = assay: Cytotoxicity against rat L6 cells; assay type: cell-based

SMILES	IC50 (Plasmodium falciparum; Plasmodium falciparum, K1)	IC50 ([1]; Trypanosoma brucei)	IC50 (L6; Rattus norvegicus, L6)	IC50 (Plasmodium falciparum)	IC50 [1]	IC50 (L6; l6)
OC1CC2(N3CCCC3)CC(c3ccccc3)C1C(c1ccccc1)C2 (racemic)	1.23 µM	2.53 µM	35.4 µM			
CN(C)C12CC(O)C(C(c3ccccc3)C1)C(c1ccccc1)C2 (racemic)				13.1 µM	3.64 µM	158 µM
OC1CC2(N3CCCCC3)CC(c3ccccc3)C1C(c1ccccc1)C2 (racemic)			34.3 µM	2.77 µM	13.1 µM	
O=C(OC1CC2(N3CCCC3)CC(c3ccccc3)C1C(c1ccccc1)C2)c1cccnc1 (racemic)		1.07 µM	18.7 µM	2.34 µM		
O=C(OC1CC2(N3CCCCC3)CC(c3ccccc3)C1C(c1ccccc1)C2)c1cccnc1 (racemic)						21.3 µM
CN(C)C12CC(OC(=O)c3ccc(Cl)cc3)C(C(c3ccccc3)C1)C(c1ccccc1)C2 (racemic)		2.04 µM		1.11 µM		4.35 µM
O=C(OC1CC2(N3CCCC3)CC(c3ccccc3)C1C(c1ccccc1)C2)c1ccc(Cl)cc1 (racemic)	0.76 µM				0.86 µM	7.31 µM
O=C(OC1CC2(N3CCCC3)CC(c3ccccc3)C1C(c1ccccc1)C2)c1ccccc1 (racemic)			8.41 µM	0.8 µM	0.96 µM	
O=C(OC1CC2(N3CCCCC3)CC(c3ccccc3)C1C(c1ccccc1)C2)c1ccccc1 (racemic)	0.77 µM				3.12 µM	17.2 µM
CN(C)C12CC(OC(=O)c3ccccc3)C(C(c3ccccc3)C1)C(c1ccccc1)C2 (racemic)		1.12 µM	6.02 µM	1.18 µM		
O=C(OC1CC2(N3CCCCC3)CC(c3ccccc3)C1C(c1ccccc1)C2)c1ccc(Cl)cc1 (racemic)	1.12 µM				1.76 µM	23 µM
CN(C)C12CC(OC(=O)c3cccnc3)C(C(c3ccccc3)C1)C(c1ccccc1)C2 (racemic)				0.5 µM	1.52 µM	12.2 µM
CN(C)C12CC(OC(=O)c3ccncc3)C(C(c3ccccc3)C1)C(c1ccccc1)C2 (racemic; 7a)				1.14 µM	3.16 µM	26.1 µM
O=C(OC1CC2(N3CCCC3)CC(c3ccccc3)C1C(c1ccccc1)C2)c1ccncc1 (racemic; 7b)				0.86 µM	3.49 µM	27.4 µM
O=C(OC1CC2(N3CCCCC3)CC(c3ccccc3)C1C(c1ccccc1)C2)c1ccncc1 (racemic; 7c)				0.65 µM	16.9 µM	113 µM
CN(C)C12CC(OC(=O)c3ccncc3)C(C(c3ccccc3)C1)C(c1ccccc1)C2 (racemic; 11a)		1.68 µM		0.49 µM		12.5 µM
O=C(OC1CC2(N3CCCC3)CC(c3ccccc3)C1C(c1ccccc1)C2)c1ccncc1 (racemic; 11b)			26.9 µM	4.49 µM	1.44 µM	
O=C(OC1CC2(N3CCCCC3)CC(c3ccccc3)C1C(c1ccccc1)C2)c1ccncc1 (racemic; 11c)	0.62 µM				3.35 µM	21.3 µM
CN(C)C12CC(OC(=O)c3ccccc3)C(C(c3ccccc3)C1)C(c1ccccc1)C2 (stereo in doubt; 4a)				2.47 µM	1.53 µM	9.88 µM
O=C(OC1CC2(N3CCCC3)CC(c3ccccc3)C1C(c1ccccc1)C2)c1ccccc1 (stereo in doubt; 4b)				4.5 µM	4.95 µM	5.08 µM
O=C(OC1CC2(N3CCCCC3)CC(c3ccccc3)C1C(c1ccccc1)C2)c1ccccc1 (stereo in doubt; 4c)				0.66 µM	15 µM	97.3 µM
CN(C)C12CC(OC(=O)c3ccc(Cl)cc3)C(C(c3ccccc3)C1)C(c1ccccc1)C2 (stereo in doubt; 5a)				0.55 µM	1.06 µM	9.46 µM
O=C(OC1CC2(N3CCCC3)CC(c3ccccc3)C1C(c1ccccc1)C2)c1ccc(Cl)cc1 (stereo in doubt; 5b)				0.47 µM	6.27 µM	74.9 µM
O=C(OC1CC2(N3CCCCC3)CC(c3ccccc3)C1C(c1ccccc1)C2)c1ccc(Cl)cc1 (stereo in doubt; 5c)				0.79 µM	37.6 µM	104 µM
CN(C)C12CC(OC(=O)c3cccnc3)C(C(c3ccccc3)C1)C(c1ccccc1)C2 (stereo in doubt; 6a)				1.49 µM	15.9 µM	171 µM
O=C(OC1CC2(N3CCCC3)CC(c3ccccc3)C1C(c1ccccc1)C2)c1cccnc1 (stereo in doubt; 6b)				0.2 µM	0.62 µM	24.4 µM
O=C(OC1CC2(N3CCCCC3)CC(c3ccccc3)C1C(c1ccccc1)C2)c1cccnc1 (stereo in doubt; 6c)	0.48 µM	70.9 µM				0.87 µM
